Columns and labels:
Brain [1] = test: Drug level in APP51/16 transgenic mouse brain expressing human APP at 30 umol/kg, iv administered twice at 2 hrs interval measured after 3 hrs of last dose; settings: in vivo
in vivo [2] = settings: C57BL/6, mouse, brain/plasma, iv, 30 umol/kg
[3] = Drug level in C57BL/6 mouse brain at 30 umol/kg, iv after 5 hrs; type: ADME, organism-based; settings: read-out: Drug uptake
Summary of the method: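 C57BL/6 mice, single i.v. dose of 30 µmol/kg. Compound levels in brain and plasma followed over 5 h; brain:plasma ratio from 5 min to 5 h.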

in vivo [4] = settings: C57BL/6, mouse, brain/plasma, iv, 30 umol/kg; remark: listed apart in the source
Brain [5] = test: Drug level in APP51/16 transgenic mouse brain expressing human APP at 30 umol/kg, iv after 5 hrs; type: ADME, organism-based; settings: in vivo
Summary of the method: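 Single i.v. dose of 30 µmol/kg in APP51/16 transgenic mice (human APP, brain-specific promoter), sacrificed 5 h after dosing. Compound level measured in brain.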

Brain [6] = test: Drug level in APP51/16 transgenic mouse brain expressing human APP at 100 umol/kg, po administered twice at 3 hrs interval measured after 7 hrs of last dose; settings: in vivo

Structure (SMILES) | Drug uptake (Brain [1]) [µmol/kg] | Kp at 5 h (in vivo [2]) | concentration at 5 h [3] [nM] | Kp at 5 min (in vivo [4]) | Drug uptake (Brain [5]) [µmol/kg] | Drug uptake (Brain [6]) [µmol/kg]
CC(C)c1cccc(CNC[C@@H](O)[C@@H]2C[C@H](C)CCCCCCCCC(=O)N(C)[C@@H](C)C(=O)N2)c1 | 4.3 | 4 | > 1000 | 1.5 | 1.3 | 
CC(C)c1ccc2c(c1)[C@@H](NC[C@@H](O)[C@@H]1C[C@H](C)CCCCCCCCC(=O)N(C)[C@@H](C)C(=O)N1)CC(C)(C)O2 |  |  |  |  |  | 1.5

Source: ChEMBL document CHEMBL1151821, “Macrocyclic peptidomimetic beta-secretase (BACE-1) inhibitors with activity in vivo” (Bioorg Med Chem Lett, 2009)
